According to ChEMBL document CHEMBL1135697, “Formaldehyde-induced DNA cross-link of indolizino[1,2-b]quinolines derived from the A-D rings of camptothecin” (J Med Chem, 2002):

Tests used:
Assay type in all cases: functional
[1] = species: Bos taurus; assay: Variation in melting temperature performed in BPE buffer at pH 7.1,using 10 uM drug and 20 uM calf thymus poly (dAT)
How it was run: (§1)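 UV melting is monitored at 260 nm with a 1 °C/min heating ramp. BPE buffer is 6 mM Na2HPO4, 2 mM NaH2PO4 and 1 mM EDTA, pH 7.1. DNA is calf thymus or poly(dAdT)2 at 20 μM. ΔTm = Tm(complex) − Tm(DNA alone).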

[2] = tested on: Calf thymus DNA; assay: Binding constant to reduce by 50% the fluorescence of ethidium bromide bound to calf thymus DNA; details: Bos taurus
How it was run: (§2)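 Competitive fluorometric displacement of ethidium bromide prebound to calf thymus DNA. The drug level that cuts ethidium fluorescence by 50% is found, and the binding constant is calculated from it.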

[3] = species: Bos taurus; assay: Absorption spectral changes upon addition of 200 uM calf thymus DNA to drug solution at 20 uM in 1 mM Na cacodylate buffer at pH 7.0
How it was run: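 Read-out is UV-visible absorption of the drug before and after DNA addition. Hypochromism (H) and bathochromic shift (Δλ) are reported.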

[4] = species: Bos taurus; assay: Variation in melting temperature performed in BPE buffer at pH 7.1,using 10 uM drug and 20 uM calf thymus DNA (CT); how it was run: as §1
[5] = tested on: Calf thymus DNA; assay: Binding constant to reduce by 50% the fluorescence of ethidium bromide bound to calf thymus DNA; No displacement of DNA-bound ethidium bromide at 50 uM; details: Bos taurus; how it was run: as §2

## Cc1cc2n(c(=O)c1CN)Cc1cc3ccc(OCCN4CCCCC4)cc3nc1-2
[1]
  ΔTm: 28.6 °C
[2]
  K app x10e6: 8.4 M⁻¹
[3]
  Bathochromic shift: 11 nm
  Hypochromic shift: 38.6%
[4]
  ΔTm: 19.4 °C

## Cc1cc2n(c(=O)c1CN)Cc1cc3ccccc3nc1-2
[1]
  ΔTm: 3 °C
[5]
  K app x10e6: No displacement of DNA-bound ethidium bromide at 50 uM
[3]
  Bathochromic shift: 8 nm
  Hypochromic shift: 33.1%
[4]
  ΔTm: 1.9 °C

## Cc1cc2n(c(=O)c1C(N)=O)Cc1cc3cc(OCCN4CCCCC4)ccc3nc1-2
[1]
  ΔTm: 5.8 °C
[2]
  K app x10e6: 0.29 M⁻¹
[3]
  Bathochromic shift: 9 nm
  Hypochromic shift: 33%
[4]
  ΔTm: 1.2 °C

## Cc1cc2n(c(=O)c1CN)Cc1cc3cc(OCCN4CCCCC4)ccc3nc1-2
[1]
  ΔTm: 19.8 °C
[2]
  K app x10e6: 2.5 M⁻¹
[3]
  Bathochromic shift: 9 nm
  Hypochromic shift: 35.3%
[4]
  ΔTm: 13.6 °C

## Cc1cc2n(c(=O)c1C(N)=O)Cc1cc3ccc(OCCN4CCCCC4)cc3nc1-2
[1]
  ΔTm: 12.8 °C
[2]
  K app x10e6: 0.2 M⁻¹
[3]
  Bathochromic shift: 8 nm
  Hypochromic shift: 35.8%
[4]
  ΔTm: 4.6 °C

## Cc1cc2n(c(=O)c1C(N)=O)Cc1cc3ccccc3nc1-2
[1]
  ΔTm: 0 °C
[5]
  K app x10e6: No displacement of DNA-bound ethidium bromide at 50 uM
[3]
  Bathochromic shift: 0 nm
  Hypochromic shift: 2.7%
[4]
  ΔTm: 0 °C
